Measurements published in ChEMBL document CHEMBL2346617, “Euryspongins A-C, three new unique sesquiterpenes from a marine sponge Euryspongia sp” (Bioorg Med Chem Lett, 2013).
Calls of active or inactive are those of the source. The calls are words filed in the database; no cut-off is given here.

How the values were obtained:
[1] = system: HCT-15; assay: Antiproliferative activity against human HCT15 cells at 45 uM; format: functional, cell-based
How it was run: (§1)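 Proliferation of human cancer cell lines HCT-15 (colon) and Jurkat (T-cell lymphoma) was tested at a single concentration of 45 μM per compound.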

[2] = biological target: T1, Tyrosine-protein phosphatase non-receptor type 1 (Homo sapiens) (UniProt P18031); assay: Inhibition of PTP1B (unknown origin) at 35 to 40 uM
T1 sequence (whole entry): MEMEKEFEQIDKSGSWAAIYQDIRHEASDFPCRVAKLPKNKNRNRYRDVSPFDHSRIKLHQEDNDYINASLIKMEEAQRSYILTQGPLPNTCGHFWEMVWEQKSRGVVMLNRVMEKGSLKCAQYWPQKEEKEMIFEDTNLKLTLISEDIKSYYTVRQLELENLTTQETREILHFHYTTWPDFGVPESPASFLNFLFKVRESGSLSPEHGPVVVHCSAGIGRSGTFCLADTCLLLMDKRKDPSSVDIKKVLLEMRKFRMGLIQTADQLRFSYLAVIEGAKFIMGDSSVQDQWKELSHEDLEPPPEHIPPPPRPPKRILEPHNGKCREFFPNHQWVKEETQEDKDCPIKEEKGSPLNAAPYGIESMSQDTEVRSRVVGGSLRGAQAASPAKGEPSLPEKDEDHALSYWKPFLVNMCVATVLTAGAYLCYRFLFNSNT

[3] = system: Jurkat; assay: Antiproliferative activity against human Jurkat cells at 45 uM; format: functional, cell-based; how it was run: as §1
[4] = biological target: T2, Tyrosine-protein phosphatase non-receptor type 1 (Homo sapiens, UniProt P18031); assay: Inhibition of PTP1B (unknown origin)
T2 sequence (P18031 whole entry): T1 sequence (whole entry)

Row | inhibition [2] | IC50 [4] [µM] | SMILES | inhibition [1] | inhibition [3]
1 | inactive | – | CC1=C[C@@H]2CC(C)(C)[C@H]1C[C@H](O)C1=CC(=O)O[C@@H]12 (relative stereo) | inactive | inactive
2 | inactive | – | CC1=C[C@@H]2CC(C)(C)[C@H]1C[C@H](O)c1ccoc12 (relative stereo) | inactive | inactive
3 | inactive | – | CO[C@]12OC(=O)C=C1[C@@H](O)C[C@H]1C(C)=C[C@@H]2CC1(C)C (relative stereo) | inactive | inactive
4 | – | 3.6 | CC1=C[C@@H]2CC(C)(C)[C@H]1/C=C\c1ccoc12 (relative stereo) [REL-DEHYDROEURYSPONGIN A] | inactive | inactive
